The record followed here is PMC2649372 (Biochemistry, 2008).

The target in test [1] is E129Q mutant 5-HT3 receptor (mouse 5-HT3A subunit) (Mus musculus, UniProt P23979, E129Q). In words: Agonist-induced currents, voltage clamp electrophysiology in Xenopus oocytes. It is filed as cell-based. Conditions: NR = no response.
Test [2] addresses T1, N128D mutant 5-HT3 receptor (mouse 5-HT3A subunit) (Mus musculus, UniProt P23979, N128D).
T1 sequence (P23979 24-483 isoform P23979-2 N128D limits assumed): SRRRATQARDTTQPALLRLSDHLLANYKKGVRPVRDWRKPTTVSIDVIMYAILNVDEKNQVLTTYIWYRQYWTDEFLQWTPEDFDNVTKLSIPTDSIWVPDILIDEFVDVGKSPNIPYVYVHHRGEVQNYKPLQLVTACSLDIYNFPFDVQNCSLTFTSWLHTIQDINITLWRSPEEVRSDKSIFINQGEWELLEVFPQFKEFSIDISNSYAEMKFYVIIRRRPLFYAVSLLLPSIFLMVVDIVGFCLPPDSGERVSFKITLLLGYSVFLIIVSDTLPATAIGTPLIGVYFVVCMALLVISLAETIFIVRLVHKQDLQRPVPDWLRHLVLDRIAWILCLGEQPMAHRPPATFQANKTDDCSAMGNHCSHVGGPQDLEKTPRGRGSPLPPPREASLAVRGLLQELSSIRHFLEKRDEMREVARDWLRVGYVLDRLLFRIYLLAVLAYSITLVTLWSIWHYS
The test is described as above. It is filed as cell-based. Particulars: N128D.

In test [3] the target is T2, N128-Akp mutant 5-HT3 receptor (mouse 5-HT3A subunit) (Mus musculus, UniProt Q6J1J7).
T2 sequence (Q6J1J7 24-483): T1 sequence (P23979 24-483 isoform P23979-2 N128D limits assumed) with D105N, F436L
In words: Agonist-induced currents, voltage clamp electrophysiology in Xenopus oocytes. It is filed as cell-based. An outline of the steps:
(§1)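 Mouse 5-HT3A receptor carrying Nha or Akp, introduced by nonsense suppression. Stage V-VI Xenopus oocytes were co-injected with 5 ng cRNA and 25 ng photodeprotected aminoacyl-tRNA. Controls received tRNA without an amino acid. At 24-72 h, agonist currents were recorded by two-electrode voltage clamp at -60 mV, 22-25 °C, in Ca-free ND96 (pH 7.5).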

The target in test [4] is E129G mutant 5-HT3 receptor (mouse 5-HT3A subunit) (Mus musculus, UniProt P23979, E129G). Description: Agonist-induced currents, voltage clamp electrophysiology in Xenopus oocytes. Conditions: NR = no response. It is filed as cell-based.
Test [5] addresses E129A mutant 5-HT3 receptor (mouse 5-HT3A subunit) (Mus musculus, UniProt P23979, E129A). Described as above. It is filed as cell-based. Conditions: NR = no response.
Test [6] addresses N128-Nha mutant 5-HT3 receptor (mouse 5-HT3A subunit). In words: Agonist-induced currents, voltage clamp electrophysiology in Xenopus oocytes. It is filed as cell-based. Particulars: SR = small (<100 nA) responses. The procedure, abridged: as §1
Test [7] deals with T3, N128R mutant 5-HT3 receptor (mouse 5-HT3A subunit) (Mus musculus, UniProt P23979, N128R).
T3 sequence (P23979 24-483 isoform P23979-2 N128R limits assumed): T1 sequence (P23979 24-483 isoform P23979-2 N128D limits assumed) with D105R
Description: Agonist-induced currents, voltage clamp electrophysiology in Xenopus oocytes. It is filed as cell-based. Conditions: SR = small (<100 nA) responses.

Test [8] concerns Asn128 mutant 5-HT3 receptors (all except Ala and Val). In words: Relative efficacy of mCPBG, voltage clamp electrophysiology in Xenopus oocytes. It is filed as cell-based, mouse. Particulars: Asn128 mutations.
For test [9], the target named is E129K mutant 5-HT3 receptor (mouse 5-HT3A subunit) (Mus musculus, UniProt P23979, E129K). Description: Agonist-induced currents, voltage clamp electrophysiology in Xenopus oocytes. It is filed as cell-based. Particulars: NR = no response.

Each structure is given as a SMILES string. Where a chain is given by its changes, count along the chain named. Marks after values point to notes of the source that are not given here. Bounds are passed on as bounds.

Chain of E129K mutant 5-HT3 receptor (mouse 5-HT3A subunit) (P23979 24-483 isoform P23979-2 E129K limits assumed): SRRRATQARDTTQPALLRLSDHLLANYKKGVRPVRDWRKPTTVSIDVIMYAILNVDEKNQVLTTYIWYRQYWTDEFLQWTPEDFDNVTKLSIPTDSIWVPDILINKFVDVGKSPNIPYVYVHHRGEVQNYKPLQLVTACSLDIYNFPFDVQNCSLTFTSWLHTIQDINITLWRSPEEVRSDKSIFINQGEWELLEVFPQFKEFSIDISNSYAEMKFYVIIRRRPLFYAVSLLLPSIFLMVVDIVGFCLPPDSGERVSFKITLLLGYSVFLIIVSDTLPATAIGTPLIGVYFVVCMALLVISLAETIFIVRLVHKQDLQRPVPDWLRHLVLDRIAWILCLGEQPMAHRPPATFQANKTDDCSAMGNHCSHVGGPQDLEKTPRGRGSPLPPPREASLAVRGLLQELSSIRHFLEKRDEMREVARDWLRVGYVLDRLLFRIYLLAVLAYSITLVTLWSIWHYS
Chain of E129G mutant 5-HT3 receptor (mouse 5-HT3A subunit) (P23979 24-483 isoform P23979-2 E129G limits assumed): as the sequence (P23979 24-483 isoform P23979-2 E129K limits assumed) above, with K106G counted along it
Chain of E129A mutant 5-HT3 receptor (mouse 5-HT3A subunit) (P23979 24-489 E129A): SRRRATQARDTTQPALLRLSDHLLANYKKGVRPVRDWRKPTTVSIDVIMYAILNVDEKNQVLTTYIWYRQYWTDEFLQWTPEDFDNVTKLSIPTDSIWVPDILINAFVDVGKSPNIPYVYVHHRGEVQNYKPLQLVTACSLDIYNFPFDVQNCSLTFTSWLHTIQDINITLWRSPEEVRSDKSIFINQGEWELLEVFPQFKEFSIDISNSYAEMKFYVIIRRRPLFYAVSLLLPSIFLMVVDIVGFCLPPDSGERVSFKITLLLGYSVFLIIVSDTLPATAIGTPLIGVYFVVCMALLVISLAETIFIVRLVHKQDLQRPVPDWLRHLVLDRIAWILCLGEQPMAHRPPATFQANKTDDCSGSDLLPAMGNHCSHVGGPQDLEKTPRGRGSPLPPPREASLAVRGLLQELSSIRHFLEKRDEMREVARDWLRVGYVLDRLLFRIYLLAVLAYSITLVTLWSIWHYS
Chain of E129Q mutant 5-HT3 receptor (mouse 5-HT3A subunit) (P23979 24-483 isoform P23979-2 E129Q limits assumed): as the sequence (P23979 24-483 isoform P23979-2 E129K limits assumed) above, with K106Q counted along it

Usually EC50 stands for the concentration that produces a half-maximal response. A lower EC50 goes with greater potency. Usually pEC50 stands for the negative decadic logarithm of the EC50, by convention in mol/L. A low value points to a high EC50. As for `NCCc1c[nH]c2ccc(O)cc12` [5-HT, 5-hydroxytryptamine], the “nH (Hill coefficient)” value in test [1] is 1.55 ± 0.07 ^b. Also, in [2], the “nH (Hill coefficient)” value was 1.63 ± 0.08 ^b. In test [3], the response was half-maximal at 4.6 µM (EC50), the “nH (Hill coefficient)” value was 1.49 ± 0.06 ^b and the pEC50 was 5.33 ± 0.01 ^b.

Consider `N=C(N)NC(=N)Nc1cccc(Cl)c1` [mCPBG, m-chlorophenylbiguanide], for which the EC50 in [4] was over 100 µM; in test [2], 270 nM; in test [5], over 100 µM; in test [6] it was 2800 nM; in [7] it was 7.3 µM; in test [9], over 100 µM. In addition, the “nH (Hill coefficient)” value in test [2] was 1.54 ± 0.15; in test [6], 2.18 ± 0.23; in test [7], 1.93 ± 0.16. The pEC50 in test [2] (SR = small (<100 nA) responses) was 6.56 ± 0.03; in test [6], 5.55 ± 0.02 ^b; in [7] it was 5.14 ± 0.02 ^b. The “increase of mCPBG Rmax compared to that of WT” value in test [8] is given as 2−19 fold.
